Legend:
[1] = biological target: T1, Cytochrome P450 11B1, mitochondrial (Homo sapiens, UniProt P15538); assay: (§1) In vitro inhibitory concentration against human CYP11B1 expressed in V79 MZh hamster fibroblasts incubated with 100 nM of substrate deoxy-corticosterone in presence of the compound
T1 sequence (P15538 whole entry): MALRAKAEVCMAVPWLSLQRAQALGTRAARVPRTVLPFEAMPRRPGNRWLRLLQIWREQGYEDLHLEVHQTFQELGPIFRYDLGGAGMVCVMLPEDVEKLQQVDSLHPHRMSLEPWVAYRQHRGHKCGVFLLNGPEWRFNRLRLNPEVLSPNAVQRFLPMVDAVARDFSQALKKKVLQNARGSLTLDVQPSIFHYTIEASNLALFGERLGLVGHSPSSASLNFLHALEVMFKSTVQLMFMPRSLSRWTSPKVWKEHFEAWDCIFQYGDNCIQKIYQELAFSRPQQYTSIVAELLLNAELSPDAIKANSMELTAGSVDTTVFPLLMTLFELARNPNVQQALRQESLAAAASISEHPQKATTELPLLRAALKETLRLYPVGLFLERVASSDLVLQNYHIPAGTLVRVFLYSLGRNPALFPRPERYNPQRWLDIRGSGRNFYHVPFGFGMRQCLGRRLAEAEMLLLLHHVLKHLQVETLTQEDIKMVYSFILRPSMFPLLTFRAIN

[2] = biological target: T2, Cytochrome P450 11B2, mitochondrial (Homo sapiens, UniProt P19099); assay: In vitro inhibition of human CYP11B2 expressed in Schizosaccharomyces pombe incubated with 100 nM of substrate deoxy-corticosterone in presence of 500 nM of compound
T2 sequence (P19099 whole entry): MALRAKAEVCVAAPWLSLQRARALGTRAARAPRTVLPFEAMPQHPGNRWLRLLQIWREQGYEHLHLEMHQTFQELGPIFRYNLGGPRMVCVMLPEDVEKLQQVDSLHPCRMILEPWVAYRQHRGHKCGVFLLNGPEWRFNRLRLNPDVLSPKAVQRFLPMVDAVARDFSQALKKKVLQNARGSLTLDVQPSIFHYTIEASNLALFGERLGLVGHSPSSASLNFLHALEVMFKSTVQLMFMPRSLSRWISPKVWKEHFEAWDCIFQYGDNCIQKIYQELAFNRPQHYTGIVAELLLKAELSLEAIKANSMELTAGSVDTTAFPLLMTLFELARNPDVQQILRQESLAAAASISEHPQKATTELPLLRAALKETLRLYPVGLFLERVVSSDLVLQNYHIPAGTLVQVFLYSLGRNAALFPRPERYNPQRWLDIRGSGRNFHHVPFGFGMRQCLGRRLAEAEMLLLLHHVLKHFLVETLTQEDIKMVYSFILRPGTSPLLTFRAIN

Homo sapiens = species on record: Homo sapiens; assay: In vitro IC50 ratio against human CYP11B1 to that of human CYP11B2
Procedure, shortened: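 IC50 ratio from V79 MZh hamster fibroblasts expressing human CYP11B1 or CYP11B2, each incubated with [4-14C]-11-deoxycorticosterone (100 nM) and inhibitor at no fewer than three concentrations; steroids extracted into ethyl acetate and quantified by HPTLC with phosphoimaging.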

Aromatase = biological target: T3, Aromatase (Homo sapiens, UniProt P11511); assay: In vitro inhibitory concentration against human placental CYP19 incubated with 500 nM of substrate androstenedione in presence of the compound
T3 sequence (P11511 whole entry): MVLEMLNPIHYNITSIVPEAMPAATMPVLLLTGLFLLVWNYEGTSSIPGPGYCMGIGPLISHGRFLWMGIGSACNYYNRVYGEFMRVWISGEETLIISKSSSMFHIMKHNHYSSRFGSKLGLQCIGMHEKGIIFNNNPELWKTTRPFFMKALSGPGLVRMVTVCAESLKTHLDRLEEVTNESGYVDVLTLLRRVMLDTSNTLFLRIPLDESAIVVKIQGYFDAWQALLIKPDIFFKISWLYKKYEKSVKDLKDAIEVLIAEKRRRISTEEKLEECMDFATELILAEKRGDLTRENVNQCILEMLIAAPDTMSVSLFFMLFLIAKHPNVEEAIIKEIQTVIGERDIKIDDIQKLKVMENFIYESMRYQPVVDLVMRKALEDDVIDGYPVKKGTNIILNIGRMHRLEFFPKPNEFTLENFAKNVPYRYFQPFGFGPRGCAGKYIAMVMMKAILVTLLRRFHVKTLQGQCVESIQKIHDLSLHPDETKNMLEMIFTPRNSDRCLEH

[3] = biological target: T2, Cytochrome P450 11B2, mitochondrial; assay: In vitro inhibitory concentration against human CYP11B2 expressed in V79MZh hamster fibroblasts incubated with 100 nM of substrate deoxy-corticosterone in presence of the compound
Procedure, shortened: (§2)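 Intact V79 MZh hamster fibroblasts expressing human CYP11B1 or CYP11B2, incubated with [4-14C]-11-deoxycorticosterone (100 nM) and inhibitor at no fewer than three concentrations to give IC50. Stopped with ethyl acetate, shaken, centrifuged (10 000g, 2 min); steroids in organic phase analysed by HPTLC/phosphoimager. Mean of four determinations, standard deviation less than 5%.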

CYP11B1 = biological target: T4, CYP11B1 (Homo sapiens, UniProt P15538); assay: as §1; settings: human, V79 MZh hamster fibroblasts expressing human CYP11B1, probe deoxy-corticosterone
T4 sequence (P15538 whole entry): T1 sequence (P15538 whole entry)

CYP11B2 (Homo sapiens) = assay: In vitro inhibitory concentration against human CYP11B2 expressed in V79 MZh hamster fibroblasts incubated with 100 nM of substrate deoxy-corticosterone in presence of the compound; settings: V79 MZh hamster fibroblasts expressing human CYP11B2, probe deoxy-corticosterone
[4] = biological target: T2, Cytochrome P450 11B2, mitochondrial; assay: In vitro inhibitory concentration against human CYP11B2 expressed in V79 MZh hamster fibroblasts incubated with 100 nM of substrate deoxy-corticosterone in presence of the compound; procedure, shortened: as §2
CYP17 = biological target: T5, CYP17 (Homo sapiens, UniProt P05093); assay: In vitro inhibition of human CYP17 expressed in Escherichia coli incubated with 2.5 uM of substrate progesterone in presence of 2.5 uM of compound; settings: probe progesterone
T5 sequence (P05093 whole entry): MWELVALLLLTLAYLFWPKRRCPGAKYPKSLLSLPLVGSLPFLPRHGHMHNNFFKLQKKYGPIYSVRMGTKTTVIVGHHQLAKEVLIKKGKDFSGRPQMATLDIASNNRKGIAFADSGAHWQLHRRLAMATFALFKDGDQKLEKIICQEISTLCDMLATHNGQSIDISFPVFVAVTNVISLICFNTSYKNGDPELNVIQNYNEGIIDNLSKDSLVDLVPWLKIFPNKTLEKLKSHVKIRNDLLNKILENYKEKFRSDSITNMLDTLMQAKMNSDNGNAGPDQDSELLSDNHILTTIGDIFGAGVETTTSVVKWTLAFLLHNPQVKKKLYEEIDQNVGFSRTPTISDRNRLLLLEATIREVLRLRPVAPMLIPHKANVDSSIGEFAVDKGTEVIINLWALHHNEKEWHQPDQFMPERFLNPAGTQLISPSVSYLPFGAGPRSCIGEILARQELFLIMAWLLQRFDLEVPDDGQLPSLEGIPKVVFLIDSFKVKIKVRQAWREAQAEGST

Row | inhibition at 0.5 µM [2] [%] | Selectivity ratio (Homo sapiens) | IC50 (Aromatase) [nM] | IC50 [3] [nM] | IC50 (CYP11B1) [nM] | IC50 (CYP11B2 (Homo sapiens)) [nM] | IC50 [4] [nM] | inhibition at 2.5 µM (CYP17) [%] | SMILES | IC50 [1] [nM]
1 | 54 | 2 | 650 | 15 | – | – | – | – | C(=C1/CCCc2ccccc21)/c1ccncc1 | 143
2 | – | 19.5 | – | 57 | 58 | – | – | – | Fc1ccc2c(c1)CC/C2=C\c1cccc2cnccc12 | –
3 | – | 1.4 | – | 18 | – | – | – | – | C(=C1\CCc2ccccc21)/c1ccncc1 | 931
4 | – | 118 | – | 27 | 3180 | – | – | – | Fc1ccc2c(c1)CC/C2=C\c1cncnc1 | –
5 | – | 14.4 | – | 65 | – | 26 | – | – | Fc1ccc2c(c1)CC/C2=C/c1cccc2cnccc12 | –
6 | 67 | 1.7 | – | – | – | – | – | – | C/C(=C1/CCc2cc(F)ccc21)c1cccnc1 | 96
7 | 15 | – | 2800 | – | – | – | 41 | – | CC1C/C(=C/c2cccnc2)c2ccccc21 (configuration not stated) | –
8 | 83 | 0.9 | 3550 | 92 | – | – | – | 33 | C(=C1\CCc2ccccc21)/c1cccnc1 | 87
9 | – | 80.7 | – | – | – | – | 11 | 14 | C(=C1/CCc2ccccc21)/c1cccnc1 | –

Row | SMILES | inhibition at 0.5 µM [2] [%] | Selectivity ratio (Homo sapiens) | IC50 (Aromatase) [nM] | IC50 [3] [nM] | IC50 (CYP11B1) [nM] | IC50 (CYP11B2 (Homo sapiens)) [nM] | IC50 [4] [nM] | inhibition at 2.5 µM (CYP17) [%] | IC50 [1] [nM]
10 | Brc1ccc2c(c1)CC/C2=C\c1ccncc1 | – | 0.4 | > 36000 | 24 | – | – | – | – | 2640
11 | Brc1ccc2c(c1)CC/C2=C/c1ccncc1 | 40 | 1.8 | 3400 | 56 | – | – | – | – | 484
12 | Fc1ccc2c(c1)CC/C2=C/c1ccncc1 | – | 7.6 | – | 29 | – | – | – | – | 34
13 | Fc1ccc2c(c1)CC/C2=C\c1ccncc1 | – | 0.3 | – | 15 | – | – | – | – | 1100
